The source of these data is ChEMBL document CHEMBL1154278, “Cassiarins C-E, antiplasmodial alkaloids from the flowers of Cassia siamea” (J Nat Prod, 2009).

In one assay the test system is HL-60 (Homo sapiens). Briefly: Cytotoxicity against human HL-60 cells.
Another assay relates to Plasmodium falciparum. The assay can be described thus: Antimalarial activity against Plasmodium falciparum 3D7 by Giemsa staining. It is filed as functional, organism-based. A digest of the protocol:
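P. falciparum 3D7 clone grown in human erythrocyte culture (Trager–Jensen) in 24-well plates. Compounds dissolved in DMSO (final <0.5%) and diluted in RPMI 1640 with 10% human plasma, 25 mM HEPES and 25 mM NaHCO₃ to final 10, 1, 0.1, 0.01, 0.001 µg/mL. Growth read from MeOH-fixed, Giemsa-stained smears; IC50 = 50% growth inhibition versus untreated control.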

Usually IC50 stands for the concentration that inhibits the measured activity by half. Read a high IC50 as a need for much substance. On to `Cc1cc2cc(=O)cc3oc(C)cc(o1)c23` [ANHYDROBARAKOL], for which the IC50 was over 100 µM in the assay on HL-60 (Homo sapiens) and 4.7 µM in the assay on Plasmodium falciparum.
For `CC(=O)Cc1cc(O)cc2oc(C)cc(=O)c12`, in that order: over 100 µM and 8.6 µM.
For `CC(=O)Cc1cc(O)cc2oc(CC3(C)Cc4nc(C)cc5cc(O)cc(c45)O3)cc(=O)c12` (configuration not stated) [CASSIARIN D], in that order: over 100 µM and 3.6 µM.
Consider `Cc1cc2c3c(cc(=O)cc-3o1)CC(C)O2` (configuration not stated), for which the half-maximal inhibitory concentration (IC50) was over 100 µM in the assay with HL-60 (Homo sapiens) and 2.3 µM in the assay with Plasmodium falciparum.
For `Cc1cc2cc(O)cc3c2c(n1)C=C(CC1(C)Cc2nc(C)cc4cc(O)cc(c24)O1)O3` (configuration not stated) [CASSIARIN E], in that order: over 100 µM and 7.3 µM.
For `Cc1cc2cc(O)cc3c2c(n1)CC(C)O3` (configuration not stated) [CASSIARIN C], in that order: over 100 µM and 24.2 µM.
